Results published in ChEMBL document CHEMBL1134623, “Design and synthesis of a series of (2R)-N(4)-hydroxy-2-(3-hydroxybenzyl)-N(1)- [(1S,2R)-2-hydroxy-2,3-dihydro-1H-inden-1-yl]butanediamide derivatives as potent, selective, and orally bioavailable aggrecanase inhibitors” (J Med Chem, 2001).

Columns and labels:
[1] = biological target: 72 kDa type IV collagenase (Homo sapiens, UniProt P08253); assay: Inhibition of matrix metalloprotease-2
[2] = biological target: Neutrophil collagenase (Homo sapiens, UniProt P22894); assay: Inhibition of matrix metalloprotease-8
[3] = biological target: Matrix metalloproteinase-9 (Homo sapiens, UniProt P14780); assay: Inhibition of human matrix metalloprotease-9
[4] = biological target: T1, Interstitial collagenase (Homo sapiens, UniProt P03956); assay: Inhibition of matrix metalloprotease-1
T1 sequence (P03956 whole entry): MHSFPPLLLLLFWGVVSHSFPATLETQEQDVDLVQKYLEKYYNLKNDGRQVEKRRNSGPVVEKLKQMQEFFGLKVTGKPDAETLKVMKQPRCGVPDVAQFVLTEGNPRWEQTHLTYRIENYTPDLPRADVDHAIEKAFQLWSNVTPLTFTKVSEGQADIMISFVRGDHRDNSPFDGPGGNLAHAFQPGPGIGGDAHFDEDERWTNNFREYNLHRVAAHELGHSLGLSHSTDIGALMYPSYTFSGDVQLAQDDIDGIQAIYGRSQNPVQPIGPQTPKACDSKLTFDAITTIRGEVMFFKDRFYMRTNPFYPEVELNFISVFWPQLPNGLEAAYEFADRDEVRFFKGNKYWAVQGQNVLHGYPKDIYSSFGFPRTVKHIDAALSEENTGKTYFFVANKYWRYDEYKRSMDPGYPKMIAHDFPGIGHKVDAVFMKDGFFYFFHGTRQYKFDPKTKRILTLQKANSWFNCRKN

[5] = Inhibition of aggrecanase; set-up: species or system Homo sapiens
In short: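 Enzyme was a partially purified preparation from IL-1-stimulated bovine nasal cartilage. No amino acid sequence was available for it when screening began.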

Chain of Matrix metalloproteinase-9 (P14780 whole entry): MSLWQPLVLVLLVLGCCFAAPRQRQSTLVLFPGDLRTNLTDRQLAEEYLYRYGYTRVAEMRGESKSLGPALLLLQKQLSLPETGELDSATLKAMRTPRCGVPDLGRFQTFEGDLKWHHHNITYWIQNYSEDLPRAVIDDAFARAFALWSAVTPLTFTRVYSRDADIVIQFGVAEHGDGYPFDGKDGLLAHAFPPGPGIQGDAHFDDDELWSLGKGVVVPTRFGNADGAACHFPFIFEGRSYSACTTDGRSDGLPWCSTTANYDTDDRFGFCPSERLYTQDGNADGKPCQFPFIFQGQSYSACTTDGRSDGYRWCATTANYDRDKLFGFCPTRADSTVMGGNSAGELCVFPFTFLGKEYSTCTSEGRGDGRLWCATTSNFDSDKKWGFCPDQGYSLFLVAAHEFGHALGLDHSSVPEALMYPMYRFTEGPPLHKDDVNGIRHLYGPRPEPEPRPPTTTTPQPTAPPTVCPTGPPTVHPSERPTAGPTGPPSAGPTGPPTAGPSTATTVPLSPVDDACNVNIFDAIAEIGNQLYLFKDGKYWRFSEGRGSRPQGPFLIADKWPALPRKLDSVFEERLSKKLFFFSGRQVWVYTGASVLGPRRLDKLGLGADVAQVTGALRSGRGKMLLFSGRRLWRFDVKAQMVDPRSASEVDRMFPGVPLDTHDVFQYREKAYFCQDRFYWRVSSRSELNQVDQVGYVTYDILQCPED
Chain of 72 kDa type IV collagenase (P08253 whole entry): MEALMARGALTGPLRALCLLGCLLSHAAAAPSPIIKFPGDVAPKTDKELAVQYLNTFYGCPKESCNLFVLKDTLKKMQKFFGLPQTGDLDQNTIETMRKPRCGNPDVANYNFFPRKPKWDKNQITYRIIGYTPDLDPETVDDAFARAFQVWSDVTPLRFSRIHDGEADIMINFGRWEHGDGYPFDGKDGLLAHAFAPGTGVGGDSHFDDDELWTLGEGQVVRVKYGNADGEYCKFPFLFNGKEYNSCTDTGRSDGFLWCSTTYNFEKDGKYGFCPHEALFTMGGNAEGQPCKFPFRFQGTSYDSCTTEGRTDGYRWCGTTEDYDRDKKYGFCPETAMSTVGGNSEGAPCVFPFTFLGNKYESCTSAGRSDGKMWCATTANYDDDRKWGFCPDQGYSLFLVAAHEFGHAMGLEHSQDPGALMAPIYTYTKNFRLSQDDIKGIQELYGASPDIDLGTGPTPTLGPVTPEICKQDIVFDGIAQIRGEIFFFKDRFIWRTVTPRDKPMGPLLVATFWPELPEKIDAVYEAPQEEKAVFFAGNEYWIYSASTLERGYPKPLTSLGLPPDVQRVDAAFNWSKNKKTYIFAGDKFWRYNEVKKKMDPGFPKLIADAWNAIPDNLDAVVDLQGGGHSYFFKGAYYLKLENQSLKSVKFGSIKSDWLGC
Chain of Neutrophil collagenase (P22894 whole entry): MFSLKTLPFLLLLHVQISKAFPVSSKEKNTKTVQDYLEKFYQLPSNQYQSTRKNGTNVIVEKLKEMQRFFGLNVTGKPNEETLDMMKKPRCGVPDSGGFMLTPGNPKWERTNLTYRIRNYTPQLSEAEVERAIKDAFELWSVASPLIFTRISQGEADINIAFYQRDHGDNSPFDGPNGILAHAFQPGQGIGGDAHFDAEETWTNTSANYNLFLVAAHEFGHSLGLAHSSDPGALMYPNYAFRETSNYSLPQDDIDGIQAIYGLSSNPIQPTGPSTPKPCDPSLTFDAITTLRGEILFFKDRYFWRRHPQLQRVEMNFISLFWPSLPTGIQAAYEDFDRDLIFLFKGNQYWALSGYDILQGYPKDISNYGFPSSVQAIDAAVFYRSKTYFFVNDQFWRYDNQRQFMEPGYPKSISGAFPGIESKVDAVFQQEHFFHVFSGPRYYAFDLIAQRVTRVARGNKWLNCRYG

| Ki [1] [nM] | Ki [2] [nM] | Ki [3] [nM] | Ki [4] [nM] | IC50 [5] [nM] | Compound |
| --- | --- | --- | --- | --- | --- |
| 6600 | 1190 | 15500 | 95500 | 3140 | COc1cccc(C[C@H](CC(=O)NO)C(=O)N[C@H]2c3ccccc3C[C@H]2O)c1 |
| 52 | 9.2 | 203 | 1160 | 16.4 | COc1ccc(C[C@H](CC(=O)NO)C(=O)N[C@H]2c3ccccc3C[C@H]2O)cc1 |
| 35000 | 40000 | 22000 | 50000 | 790 | O=C(C[C@@H](Cc1ccc2c(c1)OCO2)C(=O)N[C@H]1c2ccccc2C[C@H]1O)NO |
| 1530 | 303 | 4200 | 1090 | 13300 | CC(C)C[C@H](CC(=O)NO)C(=O)N[C@@H]1c2ccccc2C[C@@H]1O |
| 6300 | 171 | 4470 | 33200 | 12 | O=C(NO)[C@@H](NCC1CC1)[C@@H](Cc1cccc(O)c1)C(=O)N[C@H]1c2ccccc2C[C@H]1O |
| 31600 | 15300 | 21200 | 75000 | 1310 | O=C(C[C@@H](Cc1ccc(O)cc1)C(=O)N[C@@H]1CCc2ccccc21)NO |
| 73 | 37 | 162 | 82 | 1700 | CC(C)C[C@H](CC(=O)NO)C(=O)N[C@H]1c2ccccc2C[C@H]1O |
| 4.3 | 0.45 | 3.2 | 10.7 | 332 | CNC(=O)[C@H](Cc1ccc(OC)cc1)NC(=O)[C@@H](CC(=O)NO)Cc1ccc(O)cc1 |
| 408 | 70 | 166 | 946 | 182 | O=C(C[C@@H](Cc1ccc(O)cc1)C(=O)N[C@H]1c2ccccc2C[C@H]1O)NO |
|  | 0.7 | < 1 |  | 368 | CNC(=O)[C@H](Cc1ccc(OC)cc1)NC(=O)[C@@H](CC(=O)NO)CC(C)C |
| 1510 | 8600 | 3320 | 31000 | 64 | O=C(C[C@@H](Cc1cccc(O)c1)C(=O)N[C@H]1c2ccccc2C[C@H]1O)NO |
